Series [1] concerns the target T1, Retinoic acid receptor RXR-alpha (Homo sapiens) (UniProt P19793).
T1 sequence (whole entry): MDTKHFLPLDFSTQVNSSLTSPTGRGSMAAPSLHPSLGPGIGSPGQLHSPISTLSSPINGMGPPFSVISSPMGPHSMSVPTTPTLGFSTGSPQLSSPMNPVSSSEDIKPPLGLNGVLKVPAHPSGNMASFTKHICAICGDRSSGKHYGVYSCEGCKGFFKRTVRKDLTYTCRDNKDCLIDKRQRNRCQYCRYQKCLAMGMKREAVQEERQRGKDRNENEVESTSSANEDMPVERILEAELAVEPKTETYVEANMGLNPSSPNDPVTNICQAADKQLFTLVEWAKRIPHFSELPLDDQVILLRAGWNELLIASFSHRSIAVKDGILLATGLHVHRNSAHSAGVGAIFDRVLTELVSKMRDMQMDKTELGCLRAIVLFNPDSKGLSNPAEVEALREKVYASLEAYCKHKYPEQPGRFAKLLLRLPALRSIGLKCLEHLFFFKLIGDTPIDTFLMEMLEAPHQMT
The series can be described thus: Transactivation of RXRalpha (unknown origin) expressed in COS1 cells at 0.1 uM after 18 hrs by luciferase reporter gene assay relative to bexarotene. Format: cell-based. The note with it: COS-1. In a few lines: (§1)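 COS-1 cells in DMEM with 10% FBS at 37 °C, 5% CO2, transfected with RXRα, an RXR-response-element luciferase reporter and a SEAP background vector. Cells were seeded at about 2.0 × 10⁴ per well with compound (DMSO below 1%) for 18 h. Luciferase was normalized to SEAP and expressed relative to 1 μM reference RXR full agonist as 100%. EC50 came from full dose-response curves. Triplicates, at least three experiments.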
On the technique in general: A reporter such as luciferase makes a cellular process visible.

The target of series [2] is T2, Retinoic acid receptor alpha (Homo sapiens) (UniProt P10276).
T2 sequence (whole entry): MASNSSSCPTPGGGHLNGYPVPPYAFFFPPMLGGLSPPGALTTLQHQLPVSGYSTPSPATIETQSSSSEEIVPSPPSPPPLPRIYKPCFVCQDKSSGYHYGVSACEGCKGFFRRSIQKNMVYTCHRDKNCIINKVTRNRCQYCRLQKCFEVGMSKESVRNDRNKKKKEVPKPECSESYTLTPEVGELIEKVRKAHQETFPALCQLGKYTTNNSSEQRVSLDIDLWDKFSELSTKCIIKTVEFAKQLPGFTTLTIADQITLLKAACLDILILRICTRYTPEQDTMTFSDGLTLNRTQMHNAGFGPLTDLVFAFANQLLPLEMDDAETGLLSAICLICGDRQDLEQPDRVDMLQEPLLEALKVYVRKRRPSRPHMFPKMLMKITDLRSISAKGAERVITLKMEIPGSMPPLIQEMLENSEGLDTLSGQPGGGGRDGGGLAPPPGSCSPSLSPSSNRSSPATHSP
The series can be described thus: Transactivation of RARalpha (unknown origin) by luciferase reporter gene assay relative to Am80.

The target in series [3] is T3, Retinoic acid receptor beta (Homo sapiens) (UniProt P10826).
T3 sequence (whole entry): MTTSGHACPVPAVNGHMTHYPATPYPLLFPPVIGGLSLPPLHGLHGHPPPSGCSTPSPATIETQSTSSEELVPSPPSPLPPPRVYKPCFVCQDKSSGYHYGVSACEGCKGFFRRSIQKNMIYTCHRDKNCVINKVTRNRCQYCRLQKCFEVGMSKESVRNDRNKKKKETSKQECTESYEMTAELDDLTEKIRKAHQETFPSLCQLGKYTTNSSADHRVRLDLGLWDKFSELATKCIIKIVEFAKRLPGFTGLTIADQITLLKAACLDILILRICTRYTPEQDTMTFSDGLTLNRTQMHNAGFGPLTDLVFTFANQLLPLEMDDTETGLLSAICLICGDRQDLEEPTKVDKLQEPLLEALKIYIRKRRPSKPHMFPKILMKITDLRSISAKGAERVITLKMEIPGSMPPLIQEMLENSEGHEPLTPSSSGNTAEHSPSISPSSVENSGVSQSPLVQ
Put plainly: Transactivation of RARbeta (unknown origin) by luciferase reporter gene assay relative to Am80.

For series [4], the system named is Mus musculus. The series can be described thus: Toxicity against KKAy mouse assessed as plasma ALP level at 10 mg/kg/day, po for 14 days (reference value: 358.2 +/- 43.1 IU). Format: organism-based. Also on record: route oral. The note with it: in vivo, 336 h.
Series [5] has as its target T1, Retinoic acid receptor RXR-alpha (Homo sapiens). Put plainly: Transactivation of RXRalpha (unknown origin) expressed in COS1 cells at 10 uM after 18 hrs by luciferase reporter gene assay relative to bexarotene. In kind it is cell-based. The conditions noted are these: COS-1. In a few lines: as §1
For series [6], the system named is Rattus norvegicus. Put plainly: Hepatotoxicity in Sprague-Dawley rat at 30 mg/kg/day, po for 28 days. Details: route oral. Format: toxicity, organism-based. The conditions noted are these: in vivo, 672 h. A digest of the protocol:
(§2)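 Male and female SD rats, four weeks old on arrival, two per cage. Oral 30 mg/kg/day or vehicle (1% ethanol/0.5% CMC in water, 5 mL/kg) for 28 days, body weight recorded daily. After overnight fasting and isoflurane anaesthesia, liver, brain, kidney, spleen and testis were weighed, and serum was collected (2000g, 10 min, 4 °C) for blood chemistry.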

Series [7] concerns Mus musculus. Put plainly: Toxicity in ICR mouse assessed as weight gain at 30 mg/kg/day, po for 7 days relative to control. Format: organism-based. Details: route oral. The conditions noted are these: in vivo, 168 h. A digest of the protocol: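 Male ICR mice, 6−7 weeks old, four per cage, grouped by body weight. Oral 30 mg/kg or vehicle (1% ethanol/0.5% CMC in water, 10 mL/kg) once daily for 7 days, body weight recorded daily. After overnight fasting, mice were weighed under ether, and liver was removed and weighed. Serum was analysed on a dry-chemistry analyser for TG, TCHO, ALP, CRE, BUN and other markers. n = 7−23, ANOVA.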

Series [8] concerns the target T4, Retinoic acid receptor RXR-alpha (Mus musculus) (UniProt P28700).
T4 sequence (whole entry): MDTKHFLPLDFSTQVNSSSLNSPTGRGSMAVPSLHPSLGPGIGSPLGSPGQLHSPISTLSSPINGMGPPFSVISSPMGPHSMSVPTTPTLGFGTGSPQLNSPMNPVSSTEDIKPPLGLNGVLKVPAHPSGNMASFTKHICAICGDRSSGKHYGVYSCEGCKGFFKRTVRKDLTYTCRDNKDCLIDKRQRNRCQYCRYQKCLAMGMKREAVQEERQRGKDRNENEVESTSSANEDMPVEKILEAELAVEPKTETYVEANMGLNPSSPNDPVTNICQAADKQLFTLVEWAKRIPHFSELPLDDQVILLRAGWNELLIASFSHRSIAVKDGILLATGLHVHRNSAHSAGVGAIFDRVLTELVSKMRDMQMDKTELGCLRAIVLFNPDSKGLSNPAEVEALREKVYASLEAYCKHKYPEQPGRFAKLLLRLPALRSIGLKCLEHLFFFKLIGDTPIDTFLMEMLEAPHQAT
Put plainly: Partial agonist activity at mouse RXRalpha expressed in COS1 cells by luciferase reporter gene assay relative to bexarotene. The note with it: COS-1. In kind it is cell-based.

For series [9], the system named is Rattus norvegicus. The series can be described thus: Toxicity in Sprague-Dawley rat assessed as change in body weight at 30 mg/kg, po for 28 days. In kind it is organism-based. Details: dose 30 mg/kg, route oral. The conditions noted are these: in vivo, 672 h. A digest of the protocol: as §2
Series [10] concerns Mus musculus. Put plainly: Toxicity against KKAy mouse assessed as plasma triglyceride level at 10 mg/kg/day, po for 14 days (reference value: 122.4 +/- 11.0 mg/dL). The conditions noted are these: in vivo, 336 h. Format: organism-based. Also on record: route oral.
Series [11] has as its system Mus musculus. The series can be described thus: Toxicity against KKAy mouse assessed as blood urea nitrogen level at 10 mg/kg/day, po for 14 days (reference value: 21.9 +/- 1.1 mg/dL). The note with it: in vivo, 336 h. In kind it is organism-based. Details: route oral.

The source made the active and inactive calls. The calls are words filed in the database; no cut-off is given here.

`Cc1cc2c(cc1-n1c(C(F)(F)F)nc3cc(C(=O)O)ccc31)C(C)(C)CCC2(C)C`: the Efficacy was found to be 21% in series [1] and 71% in [5]. Further, the result in series [2], in [3] and in series [8] was Active. The Activity in series [4] was 554 IU; in series [6], “Toxic”; in series [7], “Non-toxic”; in series [9] it was “Non-toxic”; in [10], 185 mg/dL; in series [11], 22.5 mg/dL.
